# The list is not random: actives were taken first. Their share in the collection is about 4.3%.
# Yeast superoxide: lowers age-related superoxide in aged yeast cells. S. cerevisiae aged cells, superoxide DHE fluorescence; hits give low values. superoxide response (% of plate mean), % at 10 µM. 0.18% of 330,000 active;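 active means superoxide response under a set limit, about three screen SD below normal, cut at about 65% in these data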;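 further: yeast aged for seven days with compound at 30 °C before DHE staining; 100% = average MFI of all compound-treated wells on the plate with controls excluded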
# SR-BI HDL uptake: blocks mouse SR-BI lipid uptake from DiI-HDL; Q61009; ldlA[mSR-BI] CHO cells, DiI-HDL uptake fluorescence, 3 h; inhibition, % at 12.5 µM; 0.96% of 320,000 active; AID 488896;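 active means mean replicate inhibition of at least 70% and a set share of replicates each scoring 70 or more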;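 further: 0% = median of neutral control wells and 100% = median of positive control wells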
# SMARCA2 act: SMARCA2 function activation, primary screen; MG213 cells, MMTV-luciferase reporter, dexamethasone, overnight; activation, % at 9.1 µM; 1% of 370,000 active; in the data active means activation above about 7.8%;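 further: 0% = vehicle wells and 100% = reference activator wells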
# SR-BI uptake up: enhances SR-BI lipid uptake from DiI-HDL. activation, % at 12.5 µM. AID 504775. 0.096% of 320,000 active. CHO ldlA[mSR-BI] cells, DiI-HDL uptake fluorescence, 3 h; 100 = double the neutral-control signal;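 active means mean replicate activation of at least 60% and every replicate at or above 60%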;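 further: 0% = median plate neutral-control signal and 100% = twice that signal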
#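 Assay system: LDL receptor-deficient CHO ldlA cells overexpressing murine SR-BI / Medium: BSA-supplemented, HEPES-buffered Ham's F12, pH 7.4 / Probe or stimulus: DiI-labelled HDL at 10 µg/mL final / Timing: compound with DiI-HDL co-incubation, 3 h at 37 °C / Technique: bottom-read cell fluorescence after medium removal, ex 550/em 595 nm / Measure: HDL uptake via cellular fluorescence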
# AHR act: activators of human aryl hydrocarbon receptor | AID 2796 | AHR-responsive luciferase reporter cells, luminescence | P35869 | activation, % at 5 µM | 2.5% of 320,000 active; in the data active means activation above about 47%;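 further: 0% = vehicle wells and 100% = reference agonist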
# Target sequence (P35869 whole entry, looked up): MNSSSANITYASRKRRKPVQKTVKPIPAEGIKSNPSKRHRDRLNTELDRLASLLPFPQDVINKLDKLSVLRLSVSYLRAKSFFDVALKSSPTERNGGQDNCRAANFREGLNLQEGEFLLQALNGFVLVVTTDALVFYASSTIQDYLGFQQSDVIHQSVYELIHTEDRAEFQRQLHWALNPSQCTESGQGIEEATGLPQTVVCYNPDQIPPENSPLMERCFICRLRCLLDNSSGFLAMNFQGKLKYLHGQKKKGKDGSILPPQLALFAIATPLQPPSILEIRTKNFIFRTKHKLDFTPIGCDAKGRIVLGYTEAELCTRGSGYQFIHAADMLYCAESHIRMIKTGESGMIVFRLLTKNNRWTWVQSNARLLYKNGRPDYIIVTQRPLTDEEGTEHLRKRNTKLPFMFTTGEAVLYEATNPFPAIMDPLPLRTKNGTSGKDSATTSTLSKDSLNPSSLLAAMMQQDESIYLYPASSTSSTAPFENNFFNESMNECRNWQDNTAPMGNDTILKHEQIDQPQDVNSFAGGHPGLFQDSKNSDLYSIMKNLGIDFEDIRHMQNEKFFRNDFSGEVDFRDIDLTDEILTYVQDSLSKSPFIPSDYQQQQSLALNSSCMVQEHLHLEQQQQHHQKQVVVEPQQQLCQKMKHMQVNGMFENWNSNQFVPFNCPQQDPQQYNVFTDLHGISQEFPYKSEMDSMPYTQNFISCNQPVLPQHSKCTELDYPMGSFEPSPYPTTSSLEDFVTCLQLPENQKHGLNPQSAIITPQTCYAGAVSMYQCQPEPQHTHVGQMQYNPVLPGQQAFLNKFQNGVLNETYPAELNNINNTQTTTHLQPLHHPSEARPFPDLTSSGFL
# Hep lipid drop: hepatic lipid droplet formation modulation. AML12 mouse hepatocytes, oleate lipid droplets, BODIPY imaging. 0.4% of 240,000 active. inhibition, % at 6.5 µM. AID 1656;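 active means lipid droplet intensity inhibited by at least 50%, with more than 500 cells counted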
#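 Technique: fluorescence imaging, 20x objective, two fields per well / Assay system: AML12 hepatocytes (mouse) / Measure: % inhibition of lipid droplet signal / Doses: 6.5 µM single-point dosing / Incubation: overnight exposure / Reagent: 100 µM oleic acid challenge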
# An asterisk follows results filed as active; · = no result given.
SMILES,Yeast superoxide,SR-BI HDL uptake,SMARCA2 act,SR-BI uptake up,AHR act,Hep lipid drop
COc1cc(N/C(N)=N/c2nc(C)cc(C)n2)c(OC)cc1Cl,91,9,-6,-9,54*,-27
CC1(C(=O)N2CCC(CO)(Cc3cccc(C(F)(F)F)c3)CC2)CC1,102,85*,-4,-85,1,3
O=c1oc2ccc3ccccc3c2cc1-c1nnc(-c2ccccc2)o1,112,-25,3,25,10,·
C(=N\Nc1nc(-c2ccccc2)cs1)/c1ccncc1,92,47,4,-47,60*,4
Cc1ccc(S(=O)(=O)NC(CCCNC(=O)OCc2ccccc2)C(=O)O)cc1 (configuration not stated),·,·,-2,·,·,·
NC(=O)CC1Nc2cccc3cccc(c23)NC1=O (configuration not stated),104,·,0,·,51*,-14
CC(C)C[C@H](NS(=O)(=O)c1ccc(F)cc1F)C(=O)N1CCC[C@H]1C(=O)NCc1ccccc1,·,·,-1,·,·,·
Nc1c(Cl)cnc(C(Cl)(Cl)Cl)c1Cl,109,-7,1,7,67*,4
O=C(NNc1nc2c(F)cc(F)cc2s1)C1COc2ccccc2O1 (configuration not stated),106,-9,-2,9,6,-7
COc1cccc(OC)c1C(=O)N1CCN(Cc2ccccc2C)CC1,105,-67,-3,67*,-1,·
c1ccc(-c2nc(NCCCn3ccnc3)c3oc4ccccc4c3n2)cc1,89,15,-2,-15,82*,·
O=C(CC(C(=O)O)C1CCCO1)Nc1cccc(C(F)(F)F)c1 (configuration not stated),93,-21,-3,21,0,·
Brc1ccc(-c2nc(-c3ccccn3)no2)o1,103,-11,0,11,51*,9
Cc1cc(C(=O)N/N=C/c2ccc(-c3cccc(Cl)c3Cl)o2)n[nH]1,112,15,-1,-15,8,5
COC(=O)C1CN(CCc2ccccc2)CCS(=O)(=O)N1Cc1ccccc1 (configuration not stated),·,·,-2,·,·,·
Cc1cc(NC(=O)c2c([N+](=O)[O-])c(C)nn2C)no1,80,-37,0,37,70*,·
COc1ccc(S[C@]2(C(=O)N3CCN(c4ncccn4)CC3)CC(=O)N(c3ccc(C#N)cc3)[C@@H]2c2ccc(OC)cc2)cc1,·,·,0,·,·,·
CC(C)c1ccc2[nH]c(O)c(N=NC(=O)c3cccc(S(=O)(=O)Nc4ccccc4Cl)c3)c2c1,100,10,1,-10,4,-11
COc1ccc(CCNC(=O)c2ccc(N(C)S(=O)(=O)c3ccc(C)cc3)cc2)cc1OC,107,74*,-3,-74,2,1
COc1cccc(NC(=O)c2ccc3c(c2)CCN3S(C)(=O)=O)c1,97,71*,-1,-71,1,16
Cc1ccccc1CCNC(=O)C1CCCN(c2cnccn2)C1 (configuration not stated),92,2,1,-2,48*,2
COc1ccc(C(=O)Nc2cc(C(=O)c3ccccc3)c(C)oc2=O)cc1,106,4,6,-4,3,·
Nc1ccccc1-n1cccc1,96,0,7,0,56*,-17
CCN(CC)c1ccc(-c2nc3cnccn3c2NC2CCCC2)cc1,97,24,-3,-24,69*,·
Clc1ccc(-c2nnc3n2N=C(c2ccc(-c4ccccc4)cc2)CS3)c(Cl)c1,·,·,-6,·,·,·
SMILES,Yeast superoxide,SR-BI HDL uptake,SMARCA2 act,SR-BI uptake up,AHR act,Hep lipid drop
C/C(=N\Nc1nc(-c2ccccc2O)nc2ccccc12)c1ccccc1,103,44,-2,-44,53*,0
CCOC(=O)C1=NOC(C(=O)NC2CCCC2)(C(=O)C2CC2)C1 (configuration not stated),·,·,-2,·,·,·
COc1ccc(-c2nnc(SCC(=O)N/N=C\C=C/c3ccco3)n2-c2ccc(C)cc2)cc1,·,·,-2,·,·,·
O=c1c2ccc(F)cc2sn1-c1ccccc1,·,·,4,·,·,·
C=CCSc1nncn1/N=C/c1ccc(OC)cc1,90,41,1,-41,58*,·
CCCCNc1c(-c2ccc(SC(C)CC)cc2)nc2ccccn12 (configuration not stated),100,68,1,-68,0,·
O=[N+]([O-])c1cnc(Sc2ccncn2)c([N+](=O)[O-])c1,·,·,0,·,·,·
CC(C)CNC(=O)OCc1cn(Cc2cc(F)cc(F)c2)nn1,·,·,-3,·,·,·
Cc1ccc(S(=O)(=O)Nc2ccc(O)c3ccccc23)c(C)c1,117,-22,-3,22,·,·
COc1ccc(/C=C/C(=O)NC(=S)NNC(=O)Cc2cccs2)cc1,58*,5,3,-5,6,8
CN1CCN(C(=S)c2ccc(-c3cccc([N+](=O)[O-])c3)o2)CC1,95,51,7.9*,-51,20,-19
CCOC(=O)N/N=C/c1cn(CCCOc2ccc(C)cc2)c2ccccc12,93,72*,2,-72,32,-12
O=C(Nc1cccc(NC(=O)c2cccnc2)c1)c1ccccc1,106,15,1,-15,35,20
CCN(CC)C(=O)CC[C@@H]1CC[C@]2(CCCN(C(=O)c3ccno3)C2)O1,·,·,-1,·,·,·
COc1ccccc1-c1ccc(SCC(=O)NCCc2ccccc2)nn1,80,6,-1,-6,58*,-12
O=S1(=O)CC2c3ccc(F)cc3CN2CN1Cc1ccccc1 (configuration not stated),·,·,-2,·,·,·
O=C1CCC(c2ccc(-n3ccnc3)cc2)=NN1,101,-12,6,12,67*,·
COC(=O)[C@]12C=CCN1[C@@H](c1ccc(OC)c(OC)c1)c1c(c3ccccc3n1S(=O)(=O)c1ccc(C)cc1)C2,·,·,-3,·,·,·
N#Cc1cc(F)cc(OC[C@@H](O)CN2CCC(C(O)(c3ccccc3)c3ccccc3)CC2)c1,·,·,-1,·,·,·
COc1ccc(-c2cc(C(=O)NN=C/C(C)=C/c3ccccc3)[nH]n2)cc1,·,·,-6,·,·,·
COc1ccccc1N1CCN(N=Cc2ccccc2Br)CC1,·,·,-5,·,·,·
CC(C)(C)C1=Nn2c(nnc2-c2ccc(C(C)(C)C)cc2)SC1,·,·,-6,·,·,·
CC[n+]1c(/C=C2\Sc3ccccc3N2C)ccc2cccc(C)c21,·,76*,-10,-76,·,-167
O=C(C(=O)N1CCC(CNS(=O)(=O)c2ccc(F)c(F)c2)CC1)c1cc2ccccc2o1,·,·,-6,·,·,·
COc1ccc(OC)c(C(=O)Nc2ccc3[nH]ccc3c2)c1,86,51,1,-51,50*,·
COC(=O)C1=C(C)N(Cc2ccccc2C(F)(F)F)C(=NCc2ccccc2C(F)(F)F)NC1c1ccc(C(F)(F)F)cc1 (configuration not stated),·,·,-3,·,·,·
